# Bioassay records from PubChem BioAssay.
# The full list was thinned out, with hits kept by preference.
# T cruzi inh: inhibitors of intracellular T. cruzi growth, primary screen, luminescence, NIH3T3 host cells; actives 1.4% (n = 300,000); AID 1885, 2009; T. cruzi beta-gal in NIH3T3, 90 h; inhibition, % (no concentration beside the values);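 active means mean inhibition across valid replicates above about 55%, limit read from the data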;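 further: signal also drops with host cell toxicity which is not excluded here; higher percent means less beta-gal luminescence so fewer parasites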
#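 Assay system: NIH/3T3 fibroblasts plus reporter T. cruzi. Amount: NIH/3T3 cells, 5,000 per well. Buffer or medium: DMEM, 2% fetal bovine serum. Doses: compound pinned at 50 nL/well, DMSO. Schedule: ≥90 h infection period, 3 h prior cell attachment. Signal: luminescent β-galactosidase signal after 60 min lysis. Read-out: parasite load inhibition, %.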
# Lmaj promast: Leishmania major promastigote growth inhibition, primary screen | Leishmania major promastigotes, resazurin fluorescence viability | actives 9% (n = 200,000) | AID 1063, 2008 | inhibition, % at 10 µM; in the data active means inhibition above about 50%;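 further: promastigotes grown with compound for 44 hours at 28 °C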
# NALP3 yeast inh: NALP3 inflammasome inhibitors in reconstituted yeast, primary screen, luminescence, uHTS; actives 0.39% (n = 330,000); AID 2825, 2010; inhibition, % at 10 µM; Yeast reconstituted NLRP3/ASC/caspase-1, beta-gal luminescence, 24 h;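 active means inhibition of 50% or more; inactive means inhibition below 50%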
# NALP1 yeast inh: NALP1 inflammasome inhibitors in reconstituted yeast, colorimetric, S. cerevisiae, triplicate retest. AID 2071, 2009. actives 0.61% (n = 280,000). S. cerevisiae NALP1/ASC/caspase-1 growth, X-gal OD620, 72 h. inhibition, % at 10 µM; in the data active means inhibition mostly above about 24%, no sharp cut-off; inactive means mostly below about 32%
# PolyA inh: polyadenylation inhibitors in yeast reporter cells, primary screen, luminescence, S. cerevisiae. actives 0.02% (n = 300,000). activity score, % at 12 µM. S. cerevisiae SKY197-pL101 polyadenylation reporter, beta-gal luminescence; efflux-impaired pdr1/pdr3 knockout yeast; score 100 = 6 SD above DMSO. AID 1875, 2009;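 active means lowest replicate activity score at least 50, where 100 means six control SD above control mean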;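 further: yeast exposed to compound for 9 h at 30 °C; higher score means more reporter readthrough which indicates perturbed polyadenylation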
# Calb FLC: C. albicans growth inhibition with fluconazole, primary screen, CaCi-2 strain, Alamar Blue fluorescence | C. albicans CaCi-2 + fluconazole, 48 h | growth inhibition, % (concentration not given with the values) | actives 0.57% (n = 300,000) | AID 1979, 2009;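 active means growth inhibition above about 58% in most replicates, limit read from the data, passing the limit was not always enough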;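 further: all wells also contain fluconazole at 8 µg/ml as a sub-toxic cotreatment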
# Hits are given with their value; 0 = inactive; ? = inconclusive; - = no result shown.
SMILES,T cruzi inh,Lmaj promast,NALP3 yeast inh,NALP1 yeast inh,PolyA inh,Calb FLC
Cc1noc(C)c1S(=O)(=O)N1CCC(C(=O)NC2CCN(Cc3ccccc3)CC2)CC1,0,89,0,39,0,0
COc1ccc(/C=N/NC(=O)c2c(C)nc3ccccn23)cc1[N+](=O)[O-],0,-,0,0,0,0
CCC(=O)N1CCc2cc(Br)cc(S(=O)(=O)NCc3ccccc3OC)c21,0,-,0,0,0,0
Cc1ccc(OCCCn2ccnc2)c([N+](=O)[O-])c1,0,72,0,0,0,?
c1ccc(CNc2nc(-c3ccccc3)nc3ccccc23)cc1,0,-,0,0,0,0
CC(Oc1ccccc1F)C(=O)NNC(=O)c1cccc(S(=O)(=O)N2CCN(C)CC2)c1 (stereo not given),-,-,0,-,-,-
C/C(=N\NC(=O)c1ccc(Cn2cc(Br)cn2)o1)c1cccc(NC(=O)C(C)C)c1,0,90,0,0,0,0
COc1ccc(S(=O)(=O)NCCOc2ccccc2)cc1C,0,0,0,50.1,0,0
CC(=O)Nc1ccc(S(=O)(=O)N2CCSc3ccccc32)cc1,-,-,0,-,-,-
CCOc1ccc(Nc2ccc3nonc3c2[N+](=O)[O-])cc1,0,-,0,0,0,0
O=C(NCC1OCCCN1S(=O)(=O)c1cc(F)ccc1F)C(=O)NC1CCCC1 (stereo not given),0,-,0,0,0,0
O=C(NCc1ccco1)c1ccc2ccccc2n1,0,0,0,0,0,0
Cc1cccc(C(C)(C)C)c1OCCn1ccnc1,0,99,0,0,0,0
COc1cccc(C(=O)NC(=S)N2CCN(c3ccc(C(F)(F)F)cc3[N+](=O)[O-])CC2)c1,0,51.5,0,0,0,0
CC(C)COc1ccc(Br)cc1CNC(C)(C)C,0,0,0,0,0,0
Cc1ccc(N(CCC(=O)Nc2nnc(C3CC3)s2)S(=O)(=O)c2ccccc2)cc1,0,53,0,0,0,0
O=C(CCN1C(=O)CSc2ccccc21)Nc1ccc(OC(F)(F)F)cc1,-,-,0,-,-,-
O=C(CN1CCN(S(=O)(=O)c2ccc(Cl)cc2)CC1)c1ccc(O)c(O)c1,0,-,0,0,0,0
O=C(C1CCC(Cn2c(=S)[nH]c3ccccc3c2=O)CC1)N1CCN(c2ccccn2)CC1 (stereo not given),0,99,0,0,0,0
N#CCCN(C(=O)COC(=O)c1ccc(CNS(=O)(=O)c2ccc(F)c(Cl)c2)cc1)c1ccc(F)cc1,0,97,0,0,0,0
C[C@@H]1CN([C@@H](C)CO)C(=O)c2cc(N(C)C)ccc2O[C@@H]1CN(C)S(C)(=O)=O,-,-,0,-,-,-
CCc1nc2ccccc2c(C(=O)OCC(=O)N(CC(C)C)c2c(N)n(Cc3ccccc3)c(=O)[nH]c2=O)c1C,-,-,0,-,-,-
Cc1ccc2[nH]c(CNC(=O)C3CCCCC3)cc2c1,0,-,0,0,0,0
CC(C)Cc1ccc(CN2CCCC(NC(=O)c3cnc4ccccn4c3=O)C2)cc1 (stereo not given),55,-,0,0,0,0
CCCCSc1nc2sc3c(c2c(=O)n1-c1ccccc1)CCN(C)C3,55,-,0,0,0,0
SMILES,T cruzi inh,Lmaj promast,NALP3 yeast inh,NALP1 yeast inh,PolyA inh,Calb FLC
Cc1ccc(NC(=O)C=NOCC(=O)Nc2cc(C)cc(C)c2)cc1,-,-,0,-,-,-
CCN(CC)CCSc1nnc2c3cc(C)ccc3n(Cc3ccccc3)c2n1,57.5,-,0,0,0,0
COc1cccc(CC(NC(C)=O)C(=O)NC2CCN(C(=O)c3ccc(Cl)cc3)CC2)c1 (stereo not given),0,-,0,0,0,0
Cc1cc(OCC(O)CN2C(C)CCCC2C)ccc1C(C)C (stereo not given),0,96.7,0,0,0,0
Cc1ccccc1C(=O)c1cccn1CC(=O)NCCN1CCN(c2cccc(C)c2C)CC1,0,100,0,0,0,0
O=C(Cc1ccc(Cl)cc1Cl)Nc1ccc(OC(F)F)c(Cl)c1,0,53,0,0,0,0
COC(=O)c1ccccc1NC(=O)CN1CCN(C23CC4CC(CC(C4)C2)C3)CC1,0,86,0,0,0,0
CCOc1ccccc1C(=O)OCC(=O)NCC1CCCCC1,0,-,0,-,0,0
CC(C)OCCCn1c(=N)c(C(N)=S)cc2c(=O)n3ccccc3nc21,69.0,100.5,0,0,0,0
C/C(=N/OC(=O)C1CC12CCC2)c1ccc(Br)cc1 (stereo not given),0,0,0,0,0,0
O=C(/C=C1\NC2(CCCC2)Cc2ccccc21)C(=O)N/N=C/c1ccc(O)c(O)c1,0,62.2,0,0,?,0
Fc1ccc(NCc2cccnc2)cc1,0,82,0,0,0,0
CCN(CC)CCN(C(=O)c1ccc([N+](=O)[O-])cc1)c1nc2ccc(OC)cc2s1,0,0,0,0,0,0
Nc1cccn2c(-c3ccc(Cl)cc3)cnc12,0,72.8,0,0,0,0
O=S(=O)(NCCCN1CCOCC1)c1ccc2c(c1)OCCO2,0,0,0,0,0,0
N#CCCN(NC1=NS(=O)(=O)c2ccccc21)C(=O)c1ccccc1Br,0,-,0,0,0,0
CCOC(=O)C1(Cc2cccc(F)c2)CCN(Cc2cnn(CC)c2)CC1,0,0,0,0,0,0
CN1C(=C2C(=O)OC(C)(C)OC2=O)Sc2ccccc21,0,99,0,0,0,0
CSc1cccc(CN2CCC(CO)(Cc3cccc(C(F)(F)F)c3)CC2)c1,0,81,0,0,0,0
O=C(NC(=S)N1CCCC1)c1ccccc1F,-,-,0,-,-,-
COc1ccc(C(NC(=O)C(C)C)c2c(O)ccc3ccccc23)cc1 (stereo not given),0,96,0,0,0,0
Cc1cc(Oc2ccc(Cl)cc2)nc(-c2ccccc2O)n1,0,0,0,32,0,-
CN(C)c1ccc(/C=N/N2CCN(c3ccccn3)CC2)cc1,0,-,0,0,0,0
CCn1c(SCC(=O)c2ccccc2)nc2sc3c(c2c1=O)CCN(C)C3,64,-,0,0,0,0
COC(=O)c1c(NC(=O)CSc2nc3ccccc3c(=O)n2-c2ccccc2)sc(C)c1C,0,99,0,0,0,0
COc1ccc(OCCCN(C)Cc2ccccc2)cc1,0,-,0,38,0,0
COc1ccc(CCNC(=S)NC2CCN(Cc3ccccc3)CC2)cc1OC,0,0,0,0,0,0
O=C(COC(=O)c1ccccc1Cl)NCc1ccco1,-,-,0,-,-,-
